In ChEMBL document CHEMBL1789904, “Imaging of Plasmodium liver stages to drive next-generation antimalarial drug discovery” (Science, 2011):

Test system: Plasmodium yoelii
Experiment: NOVARTIS: Antimalarial liver stage activity measured as reduction in Plasmodium yoelii schizont area in HepG2-A16-CD81 cells by immuno-fluorescence, and median schizont size at 10uM compound concentration
Assay type: functional, organism-based
Conditions: for IC50: Plasmodium yoelii, HepG2-A16-CD81
Outline: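 Host and parasite nuclei stained with Hoechst 33342, parasites with αPyHSP70 antibody; 25 images per well by high-content imaging; median parasite (schizont) area measured by automated image analysis, ~50 schizonts per experiment, two or more independent experiments.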

Structure (SMILES)	Schizont size [um]	IC50 [nM]
O=c1c2c([nH]c3ccccc13)CCCCCCCCCC2	25.15	99
CN1CCN(c2ccc(Nc3c4ccccc4nc4ccccc34)cc2)CC1	45.82	547
O=C(Cc1ccccc1)NC(c1ccc(Cl)cc1)c1ccc2cccnc2c1O (centres undefined)	17.33	190
Cc1ccc(-c2nn3c(O)c4c(nc3c2C)CCCC4)cc1	28.7	11.3
CC(C)CC(N)C(=O)N1CCn2c(nc(-c3ccccc3)c2Nc2ccc3c(c2)OCO3)C1 (centres undefined)	–	186
O=C1C2=C(Nc3ccccc3SC2c2ccc(OCc3ccccc3)cc2)c2ccccc21 (centres undefined)	23.17	58
OC1=C2C(=Nc3ccccc3SC2c2ccco2)c2ccccc21 (centres undefined)	31.63	113
Cl.Fc1ccc(Nc2nc(NCc3ccco3)c3ccccc3n2)cc1	45.3	74.9
CSc1nnc(-c2cccc([N+](=O)[O-])c2)n1Cc1ccccc1	97.38	2510
CCc1c(C#N)c(N)nc(SCC(=O)c2ccc(C)cc2)c1C#N	189.13	> 10000
NC(Cc1ccccc1)C(=O)N1CCn2c(nc(-c3ccccc3)c2Nc2ccc3c(c2)OCO3)C1 (centres undefined)	–	1.85
COc1ccc(C2Sc3ccccc3N=C3C2=C(O)c2ccccc23)cc1 (centres undefined)	39.14	706
COc1ccc2[nH]c(=O)c(CN(C(=S)Nc3ccccc3OC)C3CCCC3)cc2c1	157.5	> 9740
